This passage reports ED50 and Ratio results from ChEMBL document CHEMBL3244284, “(2-Carboxy-1,4-dihydro-4-oxoquinolyl)oxamic acids and (2-carboxy-1,4-dihydro-4-oxobenzo[h]quinolyl)oxamic acids as antiallergy agents” (1977).

Assay [1] is filed under the species Rattus norvegicus. The experiment in a line: Antiallergic activity in Sprague-Dawley rat assessed as inhibition of egg albumin/ Hemophilus pertussis antibody-induced passive cutaneous anaphylaxis (PCA) reaction. It is filed as functional. The following applies: read-out: ID50 (the source's name). In outline:
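Rats immunized ip with 0.5 mg egg albumin plus 0.5 cm3 heat-killed H. pertussis vaccine; serum collected at 18-20 days. Five 0.1-ml serum dilutions given intradermally on shaved back of 200-g rats. At 72 h, iv challenge with 4 mg EA plus 0.5% Evans blue; compound in THAM solution iv at challenge. Inhibition of spot count versus untreated; ID50 from 3-4 doses, six rats each.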

Assay [2] is filed under the species Rattus norvegicus. Put plainly: Ratio of disodium cromoglycate ID50 to compound ID50 for antiallergic activity in Sprague-Dawley rat by passive cutaneous anaphylaxis (PCA) reaction. It is filed as functional.

On to `O=C(O)C(=O)Nc1cccc2c1ccc1c(=O)cc(C(=O)O)[nH]c12`, for which the ED50 in assay [1] came to 0.1 mg/kg. In assay [2], the Ratio was 25.

As to `Cc1ccc(NC(=O)C(=O)O)c2c(=O)cc(C(=O)O)[nH]c12`, the ED50 in assay [1] amounted to 0.4 mg/kg. The same measure, in the same setting: as for `O=C([O-])c1cc(=O)c2c(OCC(O)COc3cccc4oc(C(=O)[O-])cc(=O)c34)cccc2o1.[Na+].[Na+]` [CROMOLYN SODIUM], the figure is 2.5 mg/kg. On to `Cc1cc(NC(=O)C(=O)O)cc2c(=O)cc(C(=O)O)[nH]c12`, for which the ED50 in assay [1] is 0.1 mg/kg. Also, the Ratio in assay [2] amounted to 25. In the case of `O=C(O)C(=O)Nc1cc2c(=O)cc(C(=O)O)[nH]c2c2ccccc12`, the ED50 in assay [1] was determined as 0.5 mg/kg. Turning to `O=C(O)C(=O)Nc1ccc2[nH]c(C(=O)O)cc(=O)c2c1`, the ED50 in assay [1] was 7 mg/kg. The same measure, in the same setting: as for `COc1ccc(NC(=O)C(=O)O)c2c(=O)cc(C(=O)O)[nH]c12`, the figure is 0.7 mg/kg; as for `O=C(O)C(=O)Nc1ccc(Cl)c2[nH]c(C(=O)O)cc(=O)c12`, 0.3 mg/kg. As to `Cc1c(NC(=O)C(=O)O)ccc2c(=O)cc(C(=O)O)[nH]c12`, in assay [1], the ED50 came out at 0.1 mg/kg. The Ratio in assay [2] was determined as 25.
